Data from ChEMBL document CHEMBL4043182, “On the synthesis of quinone-based BODIPY hybrids: New insights on antitumor activity and mechanism of action in cancer cells” (Bioorg Med Chem Lett, 2017).

Legend:
[1] = system: MDA-MB-435; test: Antiproliferative activity against human MDA-MB-435 cells after 72 hrs by MTT assay; type: functional, cell-based; conditions: MDA-MB-435, 72 h
Method in brief: (§1)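 MTT reduction: cancer lines plated at 0.7×10^5 to 0.3×10^6 cells/well, V79 and L929 fibroblasts at 0.5×10^5 cells/well. Compounds in DMSO (0.1%) were given for 24 h at 0.04–40.92 µM or 72 h at 0.04–8.19 µM. Fresh medium with 0.5 mg/mL MTT was added for 3 h, then formazan was dissolved in DMSO and read at 595 nm as % of control. IC50 came from nonlinear regression with 95% CI. Doxorubicin (0.001–1.06 µM) was the positive control. Triplicate, ≥3 repeats.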

[2] = system: SF-295; test: Cytotoxicity against human SF295 cells after 24 hrs in presence of GSH-OEt by MTT assay; type: functional, cell-based; conditions: SF-295, 24 h
Method in brief: (§2)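 24 h MTT exposure (0.04–40.92 µM in 0.1% DMSO), with or without co-treatment with GSH ethyl ester (15 mM) to gauge the ROS contribution. MTT was 0.5 mg/mL for 3 h, with formazan dissolved in DMSO and absorbance at 595 nm expressed as % of control. Triplicate, repeated at least three times.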

[3] = system: SF-295; test: Cytotoxicity against human SF295 cells after 24 hrs in absence of GSH-OEt by MTT assay; type: functional, cell-based; conditions: SF-295, 24 h; method in brief: as §2
[4] = system: PC-3; test: Antiproliferative activity against human PC3 cells after 72 hrs by MTT assay; type: functional, cell-based; conditions: PC-3, 72 h; method in brief: as §1
[5] = system: PC-3; test: Cytotoxicity against human PC3 cells after 24 hrs in presence of GSH-OEt by MTT assay; type: functional, cell-based; conditions: PC-3, 24 h; method in brief: as §2
[6] = system: SF-295; test: Antiproliferative activity against human SF295 cells after 72 hrs by MTT assay; type: functional, cell-based; conditions: SF-295, 72 h; method in brief: as §1
[7] = system: L929; test: Cytotoxicity against mouse L929 cells after 24 hrs in presence of GSH-OEt by MTT assay; type: cell-based; conditions: L929, 24 h; method in brief: as §2
[8] = system: SW-620; test: Antiproliferative activity against human SW620 cells after 72 hrs by MTT assay; type: functional, cell-based; conditions: SW-620, 72 h; method in brief: as §1
[9] = system: L929; test: Cytotoxicity against mouse L929 cells after 24 hrs in absence of GSH-OEt by MTT assay; type: cell-based; conditions: L929, 24 h; method in brief: as §2
[10] = system: HCT-116; test: Cytotoxicity against human HCT116 cells after 24 hrs in presence of GSH-OEt by MTT assay; type: functional, cell-based; conditions: HCT-116, 24 h; method in brief: as §2
[11] = system: V79; test: Antiproliferative activity against chinese hamster V79 cells after 72 hrs by MTT assay; type: cell-based; conditions: Cricetulus griseus, V79, 72 h; method in brief: as §1
[12] = system: HCT-116; test: Antiproliferative activity against human HCT116 cells after 72 hrs by MTT assay; type: functional, cell-based; conditions: HCT-116, 72 h; method in brief: as §1
[13] = system: L929; test: Antiproliferative activity against mouse L929 cells after 72 hrs by MTT assay; type: cell-based; conditions: L929, 72 h; method in brief: as §1
[14] = system: PC-3; test: Cytotoxicity against human PC3 cells after 24 hrs in absence of GSH-OEt by MTT assay; type: functional, cell-based; conditions: PC-3, 24 h; method in brief: as §2
[15] = system: HCT-116; test: Cytotoxicity against human HCT116 cells after 24 hrs in absence of GSH-OEt by MTT assay; type: functional, cell-based; conditions: HCT-116, 24 h; method in brief: as §2
[16] = system: HL-60; test: Induction of oxidative stress in human HL60 cells assessed as GSH to GSSG ratio at 5 uM treated 24 hrs post NAC addition measured after 24 hrs by spectrophotometric analysis (reference value: 4.53 +/- 0.55 microg/mg); type: functional
Method in brief: (§3)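 Cells were pretreated 24 h with 5 mM NAC, then exposed 24 h to test compound at 5 µM. Controls received 0.1% DMSO. Extracts were prepared by sonication and HClO4 precipitation, then neutralized with KOH. Total glutathione was read by DTNB/glutathione reductase/NADPH rate at 412 nm. GSSG was measured after 4-vinylpyridine (0.1%, 1 h, RT) and GSH derived by difference. Values are normalized to protein, triplicates, three independent runs.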

[17] = Drug uptake in lysosomes of human PC3 cells at 5 uM after 10 mins by LysoTracker Red dye-based confocal microscopic analysis; type: ADME, cell-based; conditions: pc-3, 10 min
Method in brief: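 PC3 cells were grown in DMEM with 10% FBS, antibiotics and 2 mM L-glutamine at 37 °C, 5% CO2. Cells were incubated with compound (5 µM) plus LysoTracker Red or MitoTracker Red for 10 min at 37 °C. Live cells were imaged in phenol red-free DMEM by confocal microscopy with a 40X oil objective, exciting at 488 nm (compound) and 543 nm (tracker dyes).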

[18] = system: V79; test: Antiproliferative activity against chinese hamster V79 cells at 0.04 to 40.92 uM after 24 to 72 hrs by MTT assay; type: cell-based, Cricetulus griseus; conditions: v79, 40.92 µM; method in brief: as §1
[19] = system: HL-60; test: Induction of oxidative stress in human HL60 cells assessed as total intracellular thiol levels at 5 uM treated 24 hrs post NAC addition measured after 24 hrs by spectrophotometric analysis (reference value: 3.61 +/- 0.22 microg/mg); type: functional; method in brief: as §3
[20] = system: HL-60; test: Antiproliferative activity against human HL60 cells after 24 to 72 hrs by MTT assay; type: functional, cell-based; method in brief: as §1
[21] = Selectivity index, ratio of IC50 for chinese hamster V79 cells to IC50 for human Jurkat cells; type: functional
Method in brief: (§4)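 Selectivity index is the ratio of the IC50 in a non-cancer murine line (V79 or L929) to the IC50 in the cancer line. […] MTT was 0.5 mg/mL for 3 h, formazan dissolved in DMSO and read at 595 nm as % of control. IC50s were derived by nonlinear regression; triplicate, at least three repeats.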

[22] = system: Jurkat; test: Antiproliferative activity against human Jurkat cells after 24 to 72 hrs by MTT assay; type: functional, cell-based; method in brief: as §1
[23] = system: Jurkat; test: Induction of oxidative stress in human Jurkat cells assessed as total GSSG levels at 5 uM after 24 hrs by spectrophotometric analysis (reference value: 0.78 +/- 0.33 microg/mg); type: functional
[24] = system: HL-60; test: Induction of oxidative stress in human HL60 cells assessed as total GSH levels at 5 uM after 24 hrs by spectrophotometric analysis (reference value: 3.01 +/- 0.11 microg/mg); type: functional
[25] = system: Jurkat; test: Induction of oxidative stress in human Jurkat cells assessed as total intracellular thiol levels at 5 uM after 24 hrs by spectrophotometric analysis (reference value: 3.87 +/- 0.55 microg/mg); type: functional
[26] = system: HL-60; test: Induction of oxidative stress in human HL60 cells assessed as total GSSG levels at 5 uM after 24 hrs by spectrophotometric analysis (reference value: 0.66 +/- 0.17 microg/mg); type: functional
[27] = system: HL-60; test: Induction of oxidative stress in human HL60 cells assessed as total GSH levels at 5 uM treated 24 hrs post NAC addition measured after 24 hrs by spectrophotometric analysis (reference value: 3.01 +/- 0.11 microg/mg); type: functional; method in brief: as §3
[28] = Selectivity index, ratio of IC50 for chinese hamster V79 cells to IC50 for human HL60 cells; type: functional; method in brief: as §4
[29] = system: HL-60; test: Induction of oxidative stress in human HL60 cells assessed as GSH to GSSG ratio at 5 uM after 24 hrs by spectrophotometric analysis (reference value: 4.53 +/- 0.55 microg/mg); type: functional
[30] = system: HL-60; test: Induction of oxidative stress in human HL60 cells assessed as total GSSG levels at 5 uM treated 24 hrs post NAC addition measured after 24 hrs by spectrophotometric analysis (reference value: 0.66 +/- 0.17 microg/mg); type: functional; method in brief: as §3
[31] = system: Jurkat; test: Induction of oxidative stress in human Jurkat cells assessed as total intracellular thiol levels at 5 uM treated 24 hrs post NAC addition measured after 24 hrs by spectrophotometric analysis (reference value: 3.87 +/- 0.55 microg/mg); type: functional; method in brief: as §3
[32] = Selectivity index, ratio of IC50 for mouse L929 cells to IC50 for human HL60 cells; type: functional; method in brief: as §4
[33] = system: Jurkat; test: Induction of oxidative stress in human Jurkat cells assessed as total GSH levels at 5 uM treated 24 hrs post NAC addition measured after 24 hrs by spectrophotometric analysis (reference value: 3.02 +/- 0.21 microg/mg); type: functional; method in brief: as §3
[34] = system: Jurkat; test: Induction of oxidative stress in human Jurkat cells assessed as GSH to GSSG ratio at 5 uM treated 24 hrs post NAC addition measured after 24 hrs by spectrophotometric analysis (reference value: 3.81 +/- 0.22 microg/mg); type: functional; method in brief: as §3
[35] = system: Jurkat; test: Induction of oxidative stress in human Jurkat cells assessed as total GSSG levels at 5 uM treated 24 hrs post NAC addition measured after 24 hrs by spectrophotometric analysis (reference value: 0.78 +/- 0.33 microg/mg); type: functional; method in brief: as §3
[36] = system: L929; test: Antiproliferative activity against mouse L929 cells at 0.04 to 40.92 uM after 24 to 72 hrs by MTT assay; type: cell-based; conditions: l929, 40.92 µM; method in brief: as §1
[37] = system: Jurkat; test: Induction of oxidative stress in human Jurkat cells assessed as total GSH levels at 5 uM after 24 hrs by spectrophotometric analysis (reference value: 3.02 +/- 0.21 microg/mg); type: functional
[38] = system: HL-60; test: Induction of oxidative stress in human HL60 cells assessed as total intracellular thiol levels at 5 uM after 24 hrs by spectrophotometric analysis (reference value: 3.61 +/- 0.22 microg/mg); type: functional
[39] = system: Jurkat; test: Induction of oxidative stress in human Jurkat cells assessed as GSH to GSSG ratio at 5 uM after 24 hrs by spectrophotometric analysis (reference value: 3.81 +/- 0.22 microg/mg); type: functional
[40] = Selectivity index, ratio of IC50 for mouse L929 cells to IC50 for human Jurkat cells; type: functional; method in brief: as §4

CC1(C)OC2=C(C(=O)c3ccccc3C2=O)C1n1cc(CNC2=[N+]3C(=C(c4ccccc4)c4ccc(Cl)n4[B-]3(F)F)C=C2)nn1 (configuration not stated)
IC50 [1]: > 8.1 µM
IC50 [2]: > 40 µM
IC50 [3]: > 40 µM
IC50 [4]: > 8.1 µM
IC50 [5]: > 40 µM
IC50 [6]: > 8.1 µM
IC50 [7]: > 40 µM
IC50 [8]: > 8.1 µM
IC50 [9]: > 40 µM
IC50 [10]: > 40 µM
IC50 [11]: > 8.1 µM
IC50 [12]: > 8.1 µM
IC50 [13]: > 8.1 µM
IC50 [14]: > 40 µM
IC50 [15]: > 40 µM

CC1=CC(C)=[N+]2C1=C(c1ccc(OCc3cn(C4C5=C(OC4(C)C)c4ccccc4C(=O)C5=O)nn3)cc1)c1c(C)cc(C)n1[B-]2(F)F (configuration not stated)
Activity [16]: 0.76 µg/mg
Drug uptake [17]: Metabolite_Detected
Activity [18]: Non-Toxic
Activity [19]: 2.83 µg/mg
IC50 [1]: > 7.72 µM
IC50 [20]: 0.92 µM
Ratio IC50 [21]: >8.5
IC50 [4]: 2.39 µM
IC50 [6]: > 7.72 µM
IC50 [22]: 0.94 µM
Activity [23]: 2.57 µg/mg
Activity [24]: 0.72 µg/mg
Activity [25]: 3.28 µg/mg
IC50 [8]: > 7.72 µM
Activity [26]: 2.18 µg/mg
Activity [27]: 1.19 µg/mg
Ratio IC50 [28]: >8.5
Activity [29]: 0.31 µg/mg
Activity [30]: 1.47 µg/mg
Activity [31]: 3.11 µg/mg
Ratio IC50 [32]: >8.5
Activity [33]: 1.58 µg/mg
Activity [34]: 1.08 µg/mg
Activity [35]: 1.44 µg/mg
IC50 [11]: > 7.72 µM
IC50 [12]: 2.85 µM
Activity [36]: Non-Toxic
Activity [37]: 0.6 µg/mg
IC50 [13]: > 7.72 µM
Activity [38]: 3.01 µg/mg
Activity [39]: 0.21 µg/mg
Ratio IC50 [40]: >8.5
